{"source": "ChEMBL document CHEMBL5724801", "about": "“EUbOPEN Chemogenomics Library - Multiplex” (2024)", "tested_on": "HEK-293T", "assay": "Multiplex assay against HEK293T", "type": "toxicity, cell-based", "details": "human", "summary_of_the_method": "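Hoechst33342, BioTracker Green Microtubule Cytoskeleton Dye, MitoTracker Red and Annexin V Alexa Fluor 680 were added to live cells at seeding, and imaging on a CQ1 microscope at 37°C and 5% CO2 followed compound addition. Gating by CellPathfinder machine learning separated cells into Hoechst high-intensity objects or normal cells, then normal cells into healthy, pyknosed or fragmented nuclei, then pyknosed cells into mitotic or apoptotic. Per cents of healthy-nucleus cells are reported for the tubulin, mitochondrial-mass and membrane-permeability phenotypes.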", "key": {"[1]": {"details": "12 h, 1 µM, compound concentration 1 uM"}, "[2]": {"details": "12 h, 10 µM, compound concentration 10 uM"}, "[3]": {"details": "24 h, 1 µM, compound concentration 1 uM"}, "[4]": {"details": "24 h, 10 µM, compound concentration 10 uM"}, "[5]": {"details": "48 h, 1 µM, compound concentration 1 uM"}, "[6]": {"details": "48 h, 10 µM, compound concentration 10 uM"}}, "note": "Values joined by “and” are separate entries in the source; they are usually repeats but may differ in a detail not shown here. Equal entries are not always repeated.", "data": [{"molecule": "O=C(Nc1cc(C(F)(F)F)cc(C(F)(F)F)c1)c1cc(Cl)ccc1O", "note": "[IMD-0354]", "values": [{"measurement": "Population Apoptotic (%)", "setting": "[1]", "value": "4.35% and 3.39%"}, {"measurement": "Population Fragmented Nuclei (%)", "setting": "[1]", "value": "2.35% and 2.03%"}, {"measurement": "Population Healthy Nuclei (%)", "setting": "[1]", "value": "43.53% and 18.24%"}, {"measurement": "Population Hoechst High Intensity Objects (%)", "setting": "[1]", "value": "0.58% and 0%"}, {"measurement": "Population Membrane Permeable-Phenotype (%)", "setting": "[1]", "value": "0.68% and 0%"}, {"measurement": "Population Mitotic Cells (%)", "setting": "[1]", "value": "95.65% and 96.61%"}, {"measurement": "Population Normal (%)", "setting": "[1]", "value": "99.42% and 100%"}, {"measurement": "Population Pyknosed Nuclei (%)", "setting": "[1]", "value": "54.12% and 79.73%"}, {"measurement": "Total Cell Count", "setting": "[1]", "value": "342 and 148"}, {"measurement": "Population Apoptotic (%)", "setting": "[2]", "value": "8.89% and 5.65%"}, {"measurement": "Population Fragmented Nuclei (%)", "setting": "[2]", "value": "4.05% and 10.2%"}, {"measurement": "Population Healthy Nuclei (%)", "setting": "[2]", "value": "14.86% and 5.44%"}, {"measurement": "Population Hoechst High Intensity Objects (%)", "setting": "[2]", "value": "1.33% and 0%"}, {"measurement": "Population Membrane Permeable-Phenotype (%)", "setting": "[2]", "value": "0% and 12.5%"}, {"measurement": "Population Mitotic Cells (%)", "setting": "[2]", "value": "91.11% and 94.35%"}, {"measurement": "Population Normal (%)", "setting": "[2]", "value": "98.67% and 100%"}, {"measurement": "Population Pyknosed Nuclei (%)", "setting": "[2]", "value": "81.08% and 84.35%"}, {"measurement": "Population Tubulin-Different-Phenotype (%)", "setting": "[2]", "value": 0, "unit": "%"}, {"measurement": "Total Cell Count", "setting": "[2]", "value": "225 and 147"}, {"measurement": "Population Apoptotic (%)", "setting": "[3]", "value": "6.35% and 10.83%"}, {"measurement": "Population Fragmented Nuclei (%)", "setting": "[3]", "value": "1.67% and 0%"}, {"measurement": "Population Healthy Nuclei (%)", "setting": "[3]", "value": "68.26% and 25.47%"}, {"measurement": "Population Hoechst High Intensity Objects (%)", "setting": "[3]", "value": "0.48% and 0%"}, {"measurement": "Population Membrane Permeable-Phenotype (%)", "setting": "[3]", "value": "2.8% and 4.88%"}, {"measurement": "Population Mitochondria Different-Phenotype (%)", "setting": "[3]", "value": "4.9% and 4.88%"}, {"measurement": "Population Mitotic Cells (%)", "setting": "[3]", "value": "93.65% and 89.17%"}, {"measurement": "Population Normal (%)", "setting": "[3]", "value": "99.52% and 100%"}, {"measurement": "Population Pyknosed Nuclei (%)", "setting": "[3]", "value": "30.07% and 74.53%"}, {"measurement": "Population Tubulin-Different-Phenotype (%)", "setting": "[3]", "value": "6.99% and 2.44%"}, {"measurement": "Total Cell Count", "setting": "[3]", "value": "421 and 161"}, {"measurement": "Population Apoptotic (%)", "setting": "[4]", "value": "5.52% and 6.29%"}, {"measurement": "Population Fragmented Nuclei (%)", "setting": "[4]", "value": "3.57% and 12.35%"}, {"measurement": "Population Hoechst High Intensity Objects (%)", "setting": "[4]", "value": "0.88% and 0%"}, {"measurement": "Population Membrane Permeable-Phenotype (%)", "setting": "[4]", "value": "5.71% and 0%"}, {"measurement": "Population Mitochondria Different-Phenotype (%)", "setting": "[4]", "value": "5.71% and 0%"}, {"measurement": "Population Mitotic Cells (%)", "setting": "[4]", "value": "94.48% and 93.71%"}, {"measurement": "Population Normal (%)", "setting": "[4]", "value": "99.12% and 100%"}, {"measurement": "Population Pyknosed Nuclei (%)", "setting": "[4]", "value": "80.8% and 84.12%"}, {"measurement": "Population Tubulin-Different-Phenotype (%)", "setting": "[4]", "value": "5.71% and 16.67%"}, {"measurement": "Total Cell Count", "setting": "[4]", "value": "226 and 170"}, {"measurement": "Population Apoptotic (%)", "setting": "[5]", "value": "6.21% and 4.35%"}, {"measurement": "Population Fragmented Nuclei (%)", "setting": "[5]", "value": "1.53% and 0.99%"}, {"measurement": "Population Healthy Nuclei (%)", "setting": "[5]", "value": "78.27% and 53.69%"}, {"measurement": "Population Hoechst High Intensity Objects (%)", "setting": "[5]", "value": 0, "unit": "%"}, {"measurement": "Population Membrane Permeable-Phenotype (%)", "setting": "[5]", "value": "16.37% and 6.42%"}, {"measurement": "Population Mitochondria Different-Phenotype (%)", "setting": "[5]", "value": "2.49% and 3.67%"}, {"measurement": "Population Mitotic Cells (%)", "setting": "[5]", "value": "93.79% and 95.65%"}, {"measurement": "Population Normal (%)", "setting": "[5]", "value": 100, "unit": "%"}, {"measurement": "Population Pyknosed Nuclei (%)", "setting": "[5]", "value": "20.19% and 45.32%"}, {"measurement": "Population Apoptotic (%)", "setting": "[6]", "value": "5.97% and 5.04%"}, {"measurement": "Population Fragmented Nuclei (%)", "setting": "[6]", "value": "3.97% and 7.69%"}, {"measurement": "Population Healthy Nuclei (%)", "setting": "[6]", "value": "16.27% and 10.06%"}, {"measurement": "Population Hoechst High Intensity Objects (%)", "setting": "[6]", "value": "0.79% and 0%"}, {"measurement": "Population Membrane Permeable-Phenotype (%)", "setting": "[6]", "value": "12.2% and 5.88%"}, {"measurement": "Population Mitochondria Different-Phenotype (%)", "setting": "[6]", "value": "21.95% and 11.76%"}, {"measurement": "Population Mitotic Cells (%)", "setting": "[6]", "value": "94.03% and 94.96%"}, {"measurement": "Population Normal (%)", "setting": "[6]", "value": "99.21% and 100%"}, {"measurement": "Population Pyknosed Nuclei (%)", "setting": "[6]", "value": "79.76% and 82.25%"}, {"measurement": "Total Cell Count", "setting": "[6]", "value": "254 and 169"}]}]}
